Series [1] relates to A549. Nature of the series: Inhibition of diphtheria induced toxicity in human A549 cells assessed as protection fold at 30 uM incubated for 20 hrs followed by replacement of [14c]-Leucine containing medium and measured after 4 hrs by liquid scintillation analysis relative to ABMA. In kind it is functional. The essentials: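 Single-concentration screen: 30 μM compound on A549 cells with increasing DT concentrations, read as protein synthesis inhibition. Protection fold was calculated with ABMA as the positive control.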

For series [2], the system named is A549. Nature of the series: Inhibition of diphtheria induced toxicity in human A549 cells assessed as protection factor at 0.15 nM incubated for 20 hrs followed by replacement of [14c]-Leucine containing medium and measured after 4 hrs by liquid scintillation analysis relative to untreated control. The format is functional. The essentials:
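A549 cells were incubated with Baf A1 (0.15 nM), DABMA (15 μM), both, or DMSO vehicle before DT was added, with the compounds kept present throughout. Toxin protection was read as protein synthesis and expressed as protection factor.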

Series [3] concerns A549. Put plainly: Cytoprotection activity against diphtheria toxin-induced cytotoxicity against human A549 cells assessed as effect on protein synthesis incubated for 20 hrs followed by replacement of [14c]-Leucine containing medium and measured after 4 hrs by liquid scintillation analysis. In kind it is functional, cell-based. In outline:
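A549 cells were incubated with compound and then challenged with increasing DT concentrations. DT cytotoxicity was read as protein synthesis inhibition. Data are mean of duplicate wells ± SD from one representative experiment (n = 3).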

Series [4] concerns A549. Put plainly: Selectivity index, ratio of CC50 for cytotoxicity against human A549 cells to EC50 for cytoprotective activity in diphtheria-induced cytotoxicity in human A549 cells.
Series [5] can be described thus: Cytotoxicity against human A549 cells assessed as reduction in cell viability incubated for 24 hrs by Alamar blue assay. The format is cell-based. The essentials: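 A549 cytotoxicity by Alamar Blue viability assay; duplicate wells, mean ± SD, one representative experiment (n = 3).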
Series [6] deals with Lyssavirus rabies. Put plainly: Antiviral activity against RABV infected in BSR cells preincubated for 4 hrs followed by viral infection and further incubated with compounds for 24 hrs by immunostaining-based assay. In kind it is functional, organism-based. The essentials:
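BSR cells were pretreated 4 h with compound, then infected with RABV (MOI = 14) for 1 h. Cells were washed and kept with compound for 24 h, then fixed and immunostained for the RABV ribonucleocapsid (RNP). Nuclei and RNP images from 15 fields per well (>10,000 cells) were used to calculate percent inhibition.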

Series [7] deals with A549. Nature of the series: Induction of lysosomal activation in human A549 cells at 60 uM incubated for 2 hrs by LysoTracker Red staining based confocal microscopic analysis. In kind it is functional, cell-based. In outline:
(§1)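 A549 cells were pretreated 2 h with compound (30 or 60 μM) or DMSO, then stained with LysoTracker Deep Red (50 nM, 30 min) plus Hoechst. Intensity was read from 3 × 3 fields per well (10,000 cells/well) by imaging reader; mean ± SEM, n = 4; confocal images.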

In series [8] the test system is A549. Nature of the series: Increase in cholesterol accumulation in human A549 cells at 60 uM incubated for 18 hrs by choelesterol-avid filipin-3 staining based confocal microscopic analysis. The format is functional, cell-based. In outline:
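A549 cells were treated 18 h with compound or DMSO, fixed, and stained with Filipin III for cholesterol. Confocal imaging; fluorescence quantified in >30 cells (mean ± SEM), unpaired t test versus DMSO.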

In series [9] the test system is L929. Nature of the series: Cytoprotective activity in Pseudomonas aeruginosa exotoxin-induced toxicity in mouse L929 cells assessed as protection of protein synthesis after 18 hrs followed by replacement of [14c]-Leucine containing medium and measured after 4 hrs by liquid scintillation analysis by liquid scintillation analysis. The format is functional, cell-based. In outline:
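L929 cells were intoxicated with increasing doses of Pseudomonas exotoxin A for 18 h with compound (30 μM) or DMSO present. Protein synthesis was measured; duplicate wells, mean ± SD, one representative experiment (n = 3).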

For series [10], the system named is Vero. Nature of the series: Inhibition of TcdB-induced cytotoxicity against African green monkey Vero cells assessed as reduction in toxin-induced cell rounding at 30 uM in presence of TcdB after 4 hrs by inverted microscopic analysis. The following applies: Chlorocebus sabaeus. In kind it is functional, cell-based. In outline:
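Vero cells were given compound (30 μM) or DMSO, then increasing doses of TcdB for 4 h or TcsL for 16 h. Cell rounding was imaged by inverted microscope. Rounded cells were counted and normalised to total Hoechst-counterstained cells (>100 cells per treatment).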

In series [11] the test system is A549. Nature of the series: Induction of lysosomal activation in human A549 cells at 30 uM incubated for 2 hrs by LysoTracker Red staining based confocal microscopic analysis. The format is functional, cell-based. The essentials:
as §1

Series [12] has as its system A549. Nature of the series: Induction of lysosomal activation in human A549 cells incubated for 2 hrs by LysoTracker Red staining based confocal microscopic analysis. The format is functional, cell-based. The essentials:
as §1

Structures are written as SMILES. pEC50: −log10 of the molar value. Calls of active or inactive are those of the source. The rule behind the calls is not given here.

With `Cn1c(CNC23CC4CC(CC(C4)C2)C3)cc2ccccc21`, the “fold change (FC)” value in series [1] was found to be 0.21.
As for `Ic1ccc(CNC23CC4CC(CC(C4)C2)C3)cc1`, the “fold change (FC)” value in series [1] was found to be 6.6.
For `CC12CC3CC(C)(C1)CC(N)(C3)C2` [MEMANTINE], in series [1], the “fold change (FC)” value amounted to 0.
On to `CO/C1=C\C(C)=C\[C@@H](C)[C@@H](O)[C@@H](C)C/C(C)=C/C=C/[C@H](OC)[C@@H]([C@@H](C)[C@@H](O)[C@H](C)[C@@]2(O)C[C@@H](O)[C@H](C)[C@@H](C(C)C)O2)OC1=O` [BAFILOMYCIN A1], for which the “fold change (FC)” value in series [2] stood at 5.2. Also, the pEC50 in series [3] was 9.22.
Take `COc1ccc(Br)cc1CNC1CC(C)CCC1C(C)C` (stereo not given): the “fold change (FC)” value in series [1] was determined as 2.2.
Take `Brc1ccc(CNC23CC4CC(CC(C4)C2)C3)cc1`: the “fold change (FC)” value in series [1] is reported as 2.3.
Regarding `CC12CC3CC(C)(C1)CC(NCc1ccc(I)cc1)(C3)C2`, in series [3], the pEC50 is 4.42. In addition, the “Ratio CC50/EC50” value in [4] is recorded as 3.6. Also, the cytotoxic concentration (CC50) at 24 h in [5] was 137 µM. Also, in series [1], the “fold change (FC)” value is 12.5.
As to `COc1ccc(Br)cc1CNCc1ccccc1`, in [1], the “fold change (FC)” value is listed as 0.
As to `NC(=O)c1ncn([C@@H]2O[C@H](CO)[C@@H](O)[C@H]2O)n1`, the inhibition result in [6] is “Active”.
In the case of `COc1ccc(Br)cc1CNCCCc1ccccc1`, the “fold change (FC)” value in series [1] was 0.52.
For the molecule `COc1ccc(Br)cc1CNC1CCCCC1`, in series [1], the “fold change (FC)” value is reported as 0.
The same measure, in the same setting: the value for `COc1ccc(Br)cc1CNc1ccccc1` was 0.19.
`Cn1c(CNC2C3CC4CC(C3)CC2C4)cc2ccccc21` (stereo not given): the “fold change (FC)” value in series [1] came out at 0.21.
Regarding `COc1ccc(Br)cc1C(=O)NC12CC3CC(CC(C3)C1)C2`, the outcome in [7] and in [8] was inactive. The “fold change (FC)” value in [1] is listed as 0.
On to `O=[N+]([O-])c1cccc(CNC23CC4CC(CC(C4)C2)C3)c1`, for which, in series [1], the “fold change (FC)” value is on record as 5.7.
As to `COc1ccc(Br)cc1CNC(C)(C)C`, the “fold change (FC)” value in [1] was determined as 0.
Still for that read-out and setting: for `NC12CC3CC(CC(C3)C1)C2` [AMANTADINE] the value was 0.3; for `CCCCCCCCCNCc1cc(Br)ccc1OC`, 0.26.
As for `COc1ccc(Br)cc1CNC12CC3CC(CC(C3)C1)C2`, the result in [9] and in series [11] was Active. The inhibition result in [10] and in series [6] was “Active” each time. Moreover, in series [3], the pEC50 was 4.20. Further, in series [4], the “Ratio CC50/EC50” value is listed as 4.4. The CC50 at 24 h in series [5] came to 277 µM.
`CC(N)C12CC3CC(CC(C3)C1)C2.Cl` (stereo not given) [RIMANTADINE HYDROCHLORIDE]: in series [1], the “fold change (FC)” value is recorded as 0.35.
Still for that read-out and setting: for `COc1ccc(Br)cc1CN(C)C12CC3CC(CC(C3)C1)C2` the value was 0.52; for `COc1ccc(Br)cc1CN[C@H]1C[C@@H]2CC[C@@]1(C)C2(C)C`, 0.4; for `COc1cc(I)ccc1CNC12CC3CC(CC(C3)C1)C2`, 3.6.
The same measure, in the same setting: the value for `COc1ccc(Br)cc1CNc1cccc2ccccc12` was 0.19; that for `COc1ccc(Br)cc1CN(C(=O)c1ccccc1)C12CC3CC(CC(C3)C1)C2` was 0.25.
For the molecule `COc1ccc(Br)cc1CN(C(C)=O)C12CC3CC(CC(C3)C1)C2`, the outcome in series [12] was inactive. In addition, the “fold change (FC)” value in series [1] amounted to 0.3.
In the same order, the values of `COc1ccc(Br)cc1/C=N/C12CC3CC(CC(C3)C1)C2` are “inactive” and 0.05.
Take `COc1ccc(I)cc1CNC12CC3CC(C)(CC(C)(C3)C1)C2`: the pEC50 in series [3] was 4.60. In addition, in series [4], the “Ratio CC50/EC50” value is on record as 3.6. In addition, in series [5], the CC50 at 24 h is 90.8 µM. Moreover, the “fold change (FC)” value in [1] was determined as 35.1.
